# From paper PMC10785272 (ACS Omega, 2023)
# Experiments:
# HeLa cells = assay: In vitro cytotoxicity MTS assay with HeLa cells; assay type: cell-based, human; conditions: HeLa cell line, 48 h incubation, mean ± SD (n = 3)
# Procedure, shortened: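 HeLa cells were grown in EMEM with 10% FBS, nonessential amino acids and sodium pyruvate at 37 °C in 5% CO2. They were seeded at 40000 cells/well and left 24 h, then exposed 48 h to freshly prepared medium holding test compound over 0–100 or 0–1000 µM. MTS was added for 3 h and absorbance read at 490 nm. IC50 was obtained by curve fitting; runs were in triplicate.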
# [1] = In vitro stability of FGC-Pt in mouse plasma; assay type: in vitro ADME; conditions: 37 °C
# Procedure, shortened: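 Test compound (2.4 mg) was mixed with purchased mouse plasma (160 µL) and held at 37 °C for 0, 2, 4 and 6 h. Each mixture was diluted with saline, filtered and analysed by HPLC on a Sugar-D column with a water/methanol linear gradient at 0.5 mL/min, with UV detection at 220 nm. Results are mean ± SD, n = 3.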
# A549 cell-bearing mice [2] = assay: In vivo biodistribution; parameters: species or system mouse; conditions: 4 mg of Pt/kg tail vein; for ratio of platinum concentration tumor/blood / ratio of platinum concentration tumor/bone / ratio of platinum concentration tumor/kidney / ratio of platinum concentration tumor/liver / ratio of platinum concentration tumor/muscle: A549 cell-bearing mice; for platinum accumulation in tumors: ICP-MS, mean ± SD (n = 4)
# Procedure, shortened: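 Male BALB/c nu/nu mice (5 weeks old, quarantined 1 week) received 1 × 10^7 A549 cells s.c. into the right shoulder. At 50 mm3 tumour volume, mice got 4 mg Pt/kg by tail vein in freshly prepared saline (n = 4/group). At 24 and 48 h, Pt in tumour, muscle, bone, blood, liver and kidney was measured by ICP-MS after acid digestion. Values are ng Pt/g tissue and tumour/organ concentration ratios.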
# A549 cell-bearing mice [3] = assay: In vivo assessment of antitumor effect and toxicity in A549 cell-bearing mice; parameters: species or system mouse; conditions: 2.7 mg of Pt/kg i.v. on days 1, 8, 15, 22; n = 6
substance,measurement,setting,value
"cis-Dichloro [(2-Fluoro-α-D-glucopylanosidyl)propane-1,3-diamine] Platinum [FGC-Pt]",IC50,HeLa cells,447 ± 99 µM
same,half-life in mouse plasma,[1],approximately 2 h
same,ratio of platinum concentration tumor/blood,A549 cell-bearing mice [2]; 24 h post-injection,11.07
same,ratio of platinum concentration tumor/bone,A549 cell-bearing mice [2]; 24 h post-injection,2.93
same,ratio of platinum concentration tumor/kidney,A549 cell-bearing mice [2]; 24 h post-injection,0.29
same,ratio of platinum concentration tumor/liver,A549 cell-bearing mice [2]; 24 h post-injection,0.50
same,ratio of platinum concentration tumor/muscle,A549 cell-bearing mice [2]; 24 h post-injection,3.64
same,platinum accumulation in tumors,A549 cell-bearing mice [2]; 24 h post-injection,1058 ± 220 Pt ng/g tissue
same,ratio of platinum concentration tumor/blood,A549 cell-bearing mice [2]; 48 h post-injection,14.37
same,ratio of platinum concentration tumor/bone,A549 cell-bearing mice [2]; 48 h post-injection,3.03
same,ratio of platinum concentration tumor/kidney,A549 cell-bearing mice [2]; 48 h post-injection,0.42
same,ratio of platinum concentration tumor/liver,A549 cell-bearing mice [2]; 48 h post-injection,0.59
same,ratio of platinum concentration tumor/muscle,A549 cell-bearing mice [2]; 48 h post-injection,4.09
same,platinum accumulation in tumors,A549 cell-bearing mice [2]; 48 h post-injection,1055 ± 278 Pt ng/g tissue
same,"toxic side effects (body weight, loss of appetite, injection site)",A549 cell-bearing mice [3],reduces toxicity compared to that of cisplatin
